For data set [1], the system named is Plasmodium falciparum. As to the kind of experiment: Antimicrobial activity against Plasmodium falciparum 3D7 assessed as stage 3 gametocyte per 1000 RBCs at 100 uM after 5 days by Giemsa staining relative to control. The class given is functional. The essentials: (§1)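 Gametocyte cultures of strain 3D7, 8 days after setup, exposed 24 h to inhibitor at 100 µM or an equal amount of DMSO. Kept at 37°C under 90% N2/5% CO2/5% O2 and fed daily with RPMI 1640, hypoxanthine and 10% human serum. Gametocytes per 1,000 RBCs scored by stage (II–V) on Giemsa-stained smears.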

In data set [2] the test system is Plasmodium falciparum. As to the kind of experiment: Antimicrobial activity against asexual stage of Plasmodium falciparum 3D7 assessed as reduction in parasite count at 100 uM after 24 hrs by Giemsa staining. The class given is functional, organism-based. The method in brief:
(§2)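 3D7 cultures containing asexual stages and gametocytes incubated 24 h with inhibitor at 100 µM or DMSO carrier, at 37°C in a sealed chamber (90% N2, 5% CO2, 5% O2), fed with RPMI 1640, hypoxanthine and 10% human serum. Asexual parasites and gametocytes assessed on Giemsa-stained smears.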

Data set [3] deals with Plasmodium falciparum. The data set can be described thus: Antimicrobial activity against Plasmodium falciparum 3D7 assessed as stage 5 gametocyte per 1000 RBCs at 100 uM after 5 days by Giemsa staining relative to control. The class given is functional. The method in brief:
as §1

For data set [4], the system named is Plasmodium falciparum. As to the kind of experiment: Antimicrobial activity against Plasmodium falciparum 3D7 assessed as stage 4 gametocyte per 1000 RBCs at 100 uM after 5 days by Giemsa staining relative to control. The class given is functional. The essentials:
as §1

The test system of data set [5] is Plasmodium falciparum. The data set can be described thus: Antimicrobial activity against Plasmodium falciparum 3D7 assessed as stage 3 gametocytes per 1000 RBCs at 100 uM after 2 days by Giemsa staining relative to control. The class given is functional. The essentials:
(§3)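 3D7 cultures holding asexual parasites and gametocytes, gametocytogenesis induced per Ifediba and Vanderberg. Inhibitor at 100 µM or DMSO carrier for 24 h in a sealed chamber (90% N2, 5% CO2, 5% O2) at 37°C. Fed daily with RPMI 1640, hypoxanthine (10 mg liter−1) and 10% human serum. Gametocytes per 1,000 RBCs counted and staged on Giemsa smears 2 days after treatment.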

The test system of data set [6] is Plasmodium falciparum. As to the kind of experiment: Antimicrobial activity against Plasmodium falciparum 3D7 assessed as stage 4 gametocytes per 1000 RBCs at 100 uM after 2 days by Giemsa staining relative to control. The class given is functional. The method in brief: as §3
In data set [7] the test system is Plasmodium falciparum. As to the kind of experiment: Antimicrobial activity against Plasmodium falciparum 3D7 assessed as stage 2 gametocytes per 1000 RBCs at 100 uM after 2 days by Giemsa staining relative to control. The class given is functional. The essentials:
as §3

Data set [8] relates to Plasmodium falciparum. As to the kind of experiment: Antimicrobial activity against gametocyte stage of Plasmodium falciparum 3D7 after 24 hrs. The class given is functional, organism-based. Conditions: 3D7, 24 h. The method in brief: (§4)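 Mixed asexual/gametocyte 3D7 cultures (mainly stage II–III gametocytes) exposed 24 h to serial dilutions (10 nM to 1 µM) or DMSO carrier at 37°C under low-oxygen gas. Asexual parasites and gametocytes counted on Giemsa smears and expressed as percent of DMSO control. IC50 calculated from the 24-h time point.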

A short description of data set [9]: Cytotoxicity against human A549 cells assessed as viable cells at 1 uM by MTS assay in presence of 10% fetal calf serum. The class given is cell-based. The conditions noted are these: read-out: Activity. The method in brief: (§5)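 NIH-3T3 mouse fibroblasts or A549 human lung epithelial cells (1 × 104 to 5 × 10^4 per well) in DMEM with 10% FCS. Viability read by MTS tetrazolium reduction as absorbance.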
(Tetrazolium assays rely on reduction of a dye to a coloured formazan, in cell work by metabolically active cells.)

Data set [10] deals with Plasmodium falciparum. As to the kind of experiment: Antimicrobial activity against asexual stage of Plasmodium falciparum 3D7 assessed as reduction in parasite count at 100 nM after 24 hrs by Giemsa staining. The class given is functional. Details: scale not given: the % may be the effect or the level left. The method in brief:
as §4

Data set [11] concerns Plasmodium falciparum. As to the kind of experiment: Antimicrobial activity against gametocyte stage of Plasmodium falciparum 3D7 assessed as reduction in parasite count at 1 uM after 24 hrs by Giemsa staining. The class given is functional. More on the design: scale not given: the % may be the effect or the level left. The essentials: as §4
Data set [12] is described as follows: Cytotoxicity against mouse 3T3 cells assessed as viable cells at 1 uM by MTS assay in presence of 10% fetal calf serum. Conditions: 3T3 cells (NIH3T3), read-out: Activity. The class given is cell-based. The essentials:
as §5

In data set [13] the test system is Plasmodium falciparum. The data set can be described thus: Antimicrobial activity against asexual stage of Plasmodium falciparum 3D7 assessed as reduction in parasite count at 1uM after 24 hrs by Giemsa staining. The class given is functional. Details: scale not given: the % may be the effect or the level left. The essentials:
as §4

Data set [14] concerns Plasmodium falciparum. As to the kind of experiment: Antimicrobial activity against asexual stage of Plasmodium falciparum 3D7 after 24 hrs. Conditions: 3D7, 24 h. The class given is functional, organism-based. The method in brief:
as §4

Data set [15] has as its system Plasmodium falciparum. The data set can be described thus: Antimicrobial activity against gametocyte stage of Plasmodium falciparum 3D7 assessed as reduction in parasite count at 100 nM after 24 hrs by Giemsa staining. The class given is functional. Details: scale not given: the % may be the effect or the level left. The method in brief: as §4
Data set [16] relates to Plasmodium falciparum. The data set can be described thus: Antimicrobial activity against asexual stage of Plasmodium falciparum 3D7 at 100 uM after 24 hrs by Giemsa staining. The class given is functional, organism-based. The essentials:
as §2

Data set [17] has as its system Plasmodium falciparum. As to the kind of experiment: Antimicrobial activity against gametocyte stage of Plasmodium falciparum 3D7 at 100 uM after 24 hrs by Giemsa staining. The class given is functional, organism-based. The essentials:
as §2

Data set [18] concerns Plasmodium falciparum. As to the kind of experiment: Antimicrobial activity against Plasmodium falciparum 3D7 assessed as gametocytes per 1000 RBCs at 100 uM after 2 days by Giemsa staining relative to control. The class given is functional. The method in brief: as §3

Active and inactive are the calls of the source. The rule behind the calls is not given here.

For `CCOC(=O)[C@H]1O[C@@H]1C(=O)N[C@@H](CC(C)C)C(=O)NCCC(C)C` [ALOXISTATIN], the Activity with Plasmodium falciparum [1] is given as 22%; with Plasmodium falciparum [3] it was 10%; in the data set with Plasmodium falciparum [4] it was 68%; in the data set with Plasmodium falciparum [5] it was 18%; in the data set with Plasmodium falciparum [6] it was 10%; with Plasmodium falciparum [7], 72%. Also, the result with Plasmodium falciparum [2] was Active.

The term IC50 denotes the concentration that inhibits the measured activity by half. On to `CC[C@H](C)[C@H](NC(=O)[C@H]([C@@H](C)CC)N(C)C(C)=O)C(=O)N[C@H](C(=O)N[C@@H](CC(C)C)C(=O)[C@@]1(C)CO1)[C@@H](C)O` [EPOXOMYCIN], for which the IC50 with Plasmodium falciparum [8] came out at 54 nM; with Plasmodium falciparum [14], 41 nM. Besides, the viability at 1 µM in [9] and in data set [12] was 80% throughout. The Activity in the data set with Plasmodium falciparum [10] was determined as 86%; with Plasmodium falciparum [11] it was 77%; with Plasmodium falciparum [13] it was 86%; with Plasmodium falciparum [15], 77%.

Take `Cc1ccc(S(=O)(=O)N[C@@H](Cc2ccccc2)C(=O)CCl)cc1` [TPCK]: the outcome in the data set on Plasmodium falciparum [16] and in the data set on Plasmodium falciparum [17] was inactive. In addition, in the data set on Plasmodium falciparum [18], the Activity is given as 21%.

The values above are taken from ChEMBL document CHEMBL1649235, “The proteasome inhibitor epoxomicin has potent Plasmodium falciparum gametocytocidal activity” (Antimicrob Agents Chemother, 2009).
